Each structure is given as a SMILES string. Bounds are passed on as bounds.

As usually defined, the Ki is the equilibrium dissociation constant of an inhibitor or competing ligand from its target. Higher therefore signals a looser hold on the target.

The assay deals with GABA-A receptor; anion channel. Description: Ability to inhibit [3H]-Ro- 15-1788 binding to Gamma-aminobutyric acid A receptor alpha in vitro in rat cortical membranes. The class given is cell membranes. The gist of the method: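 Cortex from male Wistar rats (150–200 g) homogenized in 30 mM Tris-HCl pH 7.4, washed, incubated 30 min at 37 °C to remove endogenous GABA, stored frozen. Nonspecific binding defined with 1 μM clonazepam. Filtration on GF/C, scintillation counting; IC50 from single-concentration inhibition formula.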
Take `Cc1ccc2oc(-c3cc(C(=O)O)cc([N+](=O)[O-])c3)cc(=O)c2c1`: the Ki was more than 1700 nM.

For the compound `CCC(CC)COc1cccc(-c2cc(=O)c3cc(C)ccc3o2)c1`, the Ki amounted to 1000 nM.

Compound `Cc1ccc2oc(-c3cccc(Br)c3)cc(=O)c2c1` displayed an inhibition constant Ki of 12 nM.

As to `COc1cccc(-c2cc(=O)c3cc(C)ccc3o2)c1`, the inhibition constant (Ki) worked out at 99 nM.

The compound `COc1ccccc1-c1cc(=O)c2cc(C)ccc2o1` showed a Ki of 820 nM.

In the case of `Cc1ccc2oc(-c3cccc(C(F)(F)F)c3)cc(=O)c2c1`, affinity was put at a Ki of 9.8 nM.

Consider `Cc1ccc2oc(-c3ccc(C)c(C)c3)cc(=O)c2c1`, for which the Ki was more than 1700 nM.

Turning to `COC(=O)c1cc(N)cc(-c2cc(=O)c3cc(C)ccc3o2)c1`, the Ki is more than 1900 nM.

`COc1cc(CO)cc(-c2cc(=O)c3cc(C)ccc3o2)c1` showed a Ki of more than 1600 nM.

`COC(=O)c1cc(OC)cc(-c2cc(=O)c3cc(C)ccc3o2)c1` gave an inhibitory constant (Ki) of 3000 nM.

The compound `CCOC(=O)c1cc(N)cc(-c2cc(=O)c3cc(C)ccc3o2)c1` yielded a Ki of 3600 nM.

As for `COC(=O)c1cccc(-c2cc(=O)c3cc(C)ccc3o2)c1`, the Ki was 220 nM.

Consider `COC(=O)c1cc(C(=O)OC)cc(-c2cc(=O)c3cc(C)ccc3o2)c1`, for which the inhibition constant Ki is more than 1600 nM.

`COC(=O)c1cc(-c2cc(=O)c3cc(C)ccc3o2)cc([N+](=O)[O-])c1`: the Ki is more than 2100 nM.

`Cc1ccc2oc(-c3ccccc3)cc(=O)c2c1` [6-METHYLFLAVONE] came in with a Ki of 180 nM.

As for `Cc1ccc2oc(-c3cccc(C(=O)OC(C)C)c3)cc(=O)c2c1`, the affinity corresponds to a Ki of 180 nM.

For the compound `CCC(CC)COC(=O)c1cccc(-c2cc(=O)c3cc(C)ccc3o2)c1`, the Ki is 610 nM.

On to `Cc1ccc2oc(-c3ccc(N)cc3)cc(=O)c2c1`, for which affinity was put at a Ki of 2600 nM.

In turn, `COc1cc(C(=O)O)cc(-c2cc(=O)c3cc(C)ccc3o2)c1` returned a Ki of more than 1600 nM.

`Cc1ccc2oc(-c3cccc(N)c3)cc(=O)c2c1` showed a Ki of 1200 nM.

`Cc1cccc2c(=O)cc(-c3ccccc3)oc12` registered a Ki of more than 1700 nM.

The compound `Cc1ccc2oc(-c3ccccc3O)cc(=O)c2c1` showed a Ki of 6.2 nM.

As for `Cc1ccc2oc(-c3ccccc3N)cc(=O)c2c1`, the Ki turned out to be 700 nM.

With `Cc1ccc2oc(-c3cccc(C(=O)O)c3)cc(=O)c2c1`, the Ki is more than 1700 nM.

Regarding `Cc1ccc2oc(-c3cc(C(=O)O)cc(C(=O)O)c3)cc(=O)c2c1`, the Ki was more than 1600 nM.

The compound `CC(C)c1ccc2oc(-c3ccccc3)cc(=O)c2c1` displayed a Ki of 720 nM.

With `COC(=O)c1cc(O)cc(-c2cc(=O)c3cc(C)ccc3o2)c1`, the Ki was more than 1600 nM.

The compound `Cc1ccc(O)c(-c2cc(=O)c3cc(C)ccc3o2)c1` yielded a Ki of 7.8 nM.

Regarding `Cc1ccc2oc(-c3cc(Br)ccc3O)cc(=O)c2c1`, the Ki was 0.9 nM.

Take `Cc1ccc2oc(-c3cccc(O)c3)cc(=O)c2c1`: the Ki stood at 390 nM.

In turn, `CCc1ccc2oc(-c3ccccc3)cc(=O)c2c1` gave a Ki of 180 nM.

Compound `CCCCOc1cccc(-c2cc(=O)c3cc(C)ccc3o2)c1` displayed a Ki of 710 nM.

In turn, `Cc1ccc2oc(-c3cccnc3)cc(=O)c2c1` came in with a Ki of 130 nM.

With `Cc1ccc2oc(-c3cc(O)cc(C(=O)O)c3)cc(=O)c2c1`, the Ki was more than 1600 nM.

For `Cc1ccc2oc(-c3cc(CO)cc(CO)c3)cc(=O)c2c1`, the Ki is more than 1500 nM.

Turning to `COc1ccc(Br)cc1-c1cc(=O)c2cc(C)ccc2o1`, the Ki was more than 1500 nM.

For `COC(=O)c1cc(CO)cc(-c2cc(=O)c3cc(C)ccc3o2)c1`, the Ki was more than 1500 nM.

Take `COc1ccc(C)cc1-c1cc(=O)c2cc(C)ccc2o1`: the Ki was more than 1500 nM.

In turn, `Cc1cc(C)cc(-c2cc(=O)c3cc(C)ccc3o2)c1` showed a Ki of more than 1500 nM.

For the compound `CCCc1ccc2oc(-c3ccccc3)cc(=O)c2c1`, the affinity, expressed as Ki, was 480 nM.

Values taken from ChEMBL document CHEMBL1135589, “Refinement and evaluation of a pharmacophore model for flavone derivatives binding to the benzodiazepine site of the GABA(A) receptor” (J Med Chem, 2002).
